Measured values published in PMC3912990 (Current biology : CB, 2014).

Legend:
Assay in all cases: FLIPR intracellular Ca2+, agonist mode
Assay type in all cases: cell-based
[1] = target: κ-opioid receptor (Homo sapiens, UniProt P41145)
In short: (§1)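 Human opioid receptor cDNA in pcDNA3.1(−), stably expressed in HEK293T cells grown in DMEM with 10% FBS. Test compound was dissolved in DMSO, diluted in FLIPR buffer and added automatically within 4 sec. Intracellular Ca2+ was monitored over 4 min (excitation 488 nm, emission 520 nm), and data were recorded as fluorescence (arbitrary units) versus time.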

[2] = target: μ-opioid receptor (Homo sapiens, UniProt P35372); details: stable HEK293T line
In short: as §1

[3] = target: δ-opioid receptor (Homo sapiens, UniProt P41143)
In short: as §1

Chain of κ-opioid receptor (P41145 whole entry): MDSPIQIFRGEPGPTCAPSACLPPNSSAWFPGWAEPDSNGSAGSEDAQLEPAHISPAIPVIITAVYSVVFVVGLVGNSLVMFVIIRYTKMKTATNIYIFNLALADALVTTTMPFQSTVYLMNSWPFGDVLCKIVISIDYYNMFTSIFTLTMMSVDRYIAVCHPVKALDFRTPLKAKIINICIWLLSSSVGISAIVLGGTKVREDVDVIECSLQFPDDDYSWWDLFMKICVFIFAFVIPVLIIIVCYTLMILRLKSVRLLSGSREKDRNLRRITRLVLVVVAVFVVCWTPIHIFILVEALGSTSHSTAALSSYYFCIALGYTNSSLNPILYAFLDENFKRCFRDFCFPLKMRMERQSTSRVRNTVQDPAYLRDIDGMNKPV
Chain of δ-opioid receptor (P41143 whole entry): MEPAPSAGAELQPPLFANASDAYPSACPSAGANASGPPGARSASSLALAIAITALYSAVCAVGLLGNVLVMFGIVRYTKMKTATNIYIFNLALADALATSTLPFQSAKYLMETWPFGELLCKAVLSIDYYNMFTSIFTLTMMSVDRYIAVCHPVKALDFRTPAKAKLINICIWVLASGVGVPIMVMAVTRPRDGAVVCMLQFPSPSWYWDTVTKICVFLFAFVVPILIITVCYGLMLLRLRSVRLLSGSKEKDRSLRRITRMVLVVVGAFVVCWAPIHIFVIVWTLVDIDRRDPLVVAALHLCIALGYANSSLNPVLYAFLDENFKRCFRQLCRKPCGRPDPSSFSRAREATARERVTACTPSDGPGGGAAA
Chain of μ-opioid receptor (P35372 whole entry): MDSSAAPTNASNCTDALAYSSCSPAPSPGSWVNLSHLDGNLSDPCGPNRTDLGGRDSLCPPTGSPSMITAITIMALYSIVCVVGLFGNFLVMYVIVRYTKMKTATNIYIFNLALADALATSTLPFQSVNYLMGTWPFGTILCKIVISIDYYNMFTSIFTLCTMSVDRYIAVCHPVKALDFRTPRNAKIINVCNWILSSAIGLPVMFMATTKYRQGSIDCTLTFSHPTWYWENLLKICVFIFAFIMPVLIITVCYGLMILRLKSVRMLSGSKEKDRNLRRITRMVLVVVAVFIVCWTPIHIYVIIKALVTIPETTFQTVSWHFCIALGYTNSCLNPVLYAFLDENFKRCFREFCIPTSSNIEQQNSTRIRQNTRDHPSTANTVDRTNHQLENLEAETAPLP

Compound: COc1cc2c(cc1O)CC[n+]1cc3c(OC)c(OC)ccc3c(C)c1-2 [DHCB]
- EC50 [1]: > 500 µM
- Opioid Agonist (EC50, μM) / μ [2]: 100 (74~136) μM
- EC50 [3]: > 500 µM
